This passage reports IC50, Activity and survival results from ChEMBL document CHEMBL1144476, “Phenolic hydrazones are potent inhibitors of macrophage migration inhibitory factor proinflammatory activity and survival improving agents in sepsis” (J Med Chem, 2007).

For one assay, the target named is T1, Macrophage migration inhibitory factor (Homo sapiens, UniProt P14174).
T1 sequence (P14174 whole entry): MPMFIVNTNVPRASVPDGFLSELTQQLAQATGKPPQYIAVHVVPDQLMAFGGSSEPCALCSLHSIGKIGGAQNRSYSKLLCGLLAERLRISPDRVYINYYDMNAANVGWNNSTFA
In words: Inhibition of MIF tautomerase activity by spectrophotometric assay.
Conditions: not given
In the case of `COc1ccc(COC(=O)N/N=C/c2ccc(O)cc2)cc1`, the IC50 – broadly, the concentration at which inhibition is half-maximal – was 8 µM.
On the same count and under the same terms, the figure for `N/N=C/c1ccc(O)cc1` is over 500 µM; for `COc1ccc(N/N=C/c2ccc(O)cc2)cc1` it is 0.48 µM; for `O=C(N/N=C/c1ccc(O)cc1)OCc1ccccc1` it is 10 µM.
On to `CCOC(=O)N/N=C/c1ccc(O)cc1`, for which it took 43 µM to reach half-maximal inhibition (IC50).
Compound `COC(=O)N/N=C/c1ccc(O)cc1` returned an IC50 of 55 µM.
The compound `COc1ccc(N/N=C/c2ccc(O)c(Cl)c2)cc1` yielded an IC50 of 0.22 µM.
As to `CN/N=C/c1ccc(O)cc1`, inhibition was half-maximal at 43 µM (IC50).
Consider `CN(/N=C/c1ccc(O)cc1)c1ccccc1`, for which 300 µM corresponded to half-maximal inhibition (IC50).
With `CC(C)(C)OC(=O)N/N=C/c1ccc(O)cc1`, half-maximal inhibition (IC50) required 5.5 µM.
Turning to `COc1ccc(N/N=C/c2ccc(O)c(Br)c2)cc1`, the IC50 worked out at 0.33 µM.
Turning to `COc1ccc(N/N=C/c2ccc(O)c(F)c2)cc1`, half-maximal inhibition (IC50) required 0.13 µM.
For `Oc1ccc(/C=N/Nc2ccccc2)cc1`, the midpoint of inhibition, the IC50, lay at 2.6 µM.

The species entered for a further assay is Mus musculus. In words: Inhibition of LPS-induced TNFalpha release in […] macrophages after 16 hrs.
Conditions: not given
Type of assay: functional. Put shortly: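 […] macrophages (10⁵ cells) given compound at 0.01–100 μM 30 min before LPS stimulation; 16 h incubation, then TNF measured in culture supernatants by ELISA. Mean ± S.D, n=3.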
For `COc1ccc(N/N=C/c2ccc(O)c(F)c2)cc1`, the Activity result is “Dose-dependent effect”.

The subject of the next assay is Mus musculus. Briefly: Survival of CLP-induced BALB/c mouse at 4 mg/kg, ip after 3 days. Type of assay: functional. The settings on record: 72 h, route intraperitoneal. A digest of the protocol:
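Male Balb/C mice (~8 weeks) given cecal ligation with a single 22G puncture under ketamine/xylazine anaesthesia. Subcutaneous antibiotic and saline resuscitation were given right after surgery. Dosing was 4 mg/kg intraperitoneally in 20% DMSO/80% saline, started 24 h post-CLP and repeated twice daily on days 2 and 3. The vehicle group was handled the same way. Survival was scored with n=13 per group.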
The compound `COc1ccc(N/N=C/c2ccc(O)c(F)c2)cc1` gave a survival at 4 mg/kg of 65%.
